A value given as a limit tells only on which side of the number the result lay.

Data on one compound can be found in ChEMBL document CHEMBL4177662, “Phosphamide-containing diphenylpyrimidine analogues (PA-DPPYs) as potent focal adhesion kinase (FAK) inhibitors with enhanced activity against pancreatic cancer cell lines” (Bioorg Med Chem, 2017).

For experiment [1], the system named is ASPC1. Kind of experiment: Antiproliferative activity against human Aspc-1 cells assessed as cell viability at 4 uM after 24 hrs by MTT assay (reference value: 100%). In kind it is functional. To be noted: ASPC1, 24 h, read-out: Activity. On the technique in general: Formazan colour is commonly taken as a measure of viable cells.
In experiment [2] the test system is ASPC1. Kind of experiment: Cell cycle arrest in human Aspc-1 cells assessed as accumulation at G0/G1 phase at 1 uM after 72 hrs by propidium iodide staining-based flow cytometry (reference value: 39.41%). It counts as functional. In general terms: A flow cytometer gives signals particle by particle.
In experiment [3] the test system is ASPC1. The experiment can be described thus: Cell cycle arrest in human Aspc-1 cells assessed as accumulation at G2/M phase at 5 uM after 72 hrs by propidium iodide staining-based flow cytometry (reference value: 0.89%). In kind it is functional.
The test system of experiment [4] is BXPC-3. The experiment can be described thus: Antiproliferative activity against human BxPC3 cells assessed as cell viability at 0.5 uM after 24 hrs by MTT assay (reference value: 100%). It counts as functional. To be noted: BXPC-3, 24 h, read-out: Activity.
Experiment [5] has as its system Epidermal growth factor receptor (Homo sapiens), P00533 [T790M]. Kind of experiment: Inhibition of recombinant GST-tagged human EGFR cytoplasmic domain (668 to 1210 residues) T790M mutant expressed in baculovirus expression system at 100 nM relative to control. Summed up:
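Part of a small kinase-panel profile run by an outsourced biochemical profiling service. The test compound was given at a single concentration of 100 nM, and activity was reported as percent inhibition rate.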

Experiment [6] has as its system PANC-1. The experiment can be described thus: Antiproliferative activity against human PANC1 cells after 72 hrs by MTT assay. In kind it is functional, cell-based. To be noted: PANC-1, 72 h. Summed up:
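Cells grown in DMEM with 10% FBS and 1% penicillin-streptomycin at 37 °C, 5% CO2. Seeded at 4,000 to 5,000 cells/well, cultured one day, then exposed to compounds for 72 h at 1.25 to 40 μmol/L, five replicates per concentration. MTT absorbance read at 570 nm. IC50 from five-point dose-response curves; mean of at least three separate experiments.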

For experiment [7], the system named is PANC-1 (human). The experiment can be described thus: Antiproliferative activity against human PANC-1 cells assessed as cell viability at 4 uM after 72 hrs by MTT assay (reference value: 97%). To be noted: PANC-1, 72 h.
Experiment [8] relates to ASPC1. The experiment can be described thus: Induction of apoptosis in human Aspc-1 cells assessed as viable cells at 10 uM after 72 hrs by Annexin V-FITC/propidium iodide staining-based flow cytometry (reference value: 100%). It counts as functional. To be noted: ASPC1, 72 h, read-out: Activity. Summed up:
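AsPC-1 cells (3 to 5×10^5 per well) were treated with DMSO solvent control or compound for 72 h in medium with 5% FBS. Cells were then stained with Annexin V-FITC and propidium iodide and analysed by flow cytometry. One representative experiment shown.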

In experiment [9] the test system is BXPC-3. The experiment can be described thus: Antiproliferative activity against human BxPC3 cells assessed as cell viability at 0.5 uM after 72 hrs by MTT assay (reference value: 97%). In kind it is functional. The conditions noted are these: BXPC-3, 72 h, read-out: Activity.

Chain of Epidermal growth factor receptor (Homo sapiens), P00533 [T790M] (P00533 whole entry T790M, the tested form may be a part): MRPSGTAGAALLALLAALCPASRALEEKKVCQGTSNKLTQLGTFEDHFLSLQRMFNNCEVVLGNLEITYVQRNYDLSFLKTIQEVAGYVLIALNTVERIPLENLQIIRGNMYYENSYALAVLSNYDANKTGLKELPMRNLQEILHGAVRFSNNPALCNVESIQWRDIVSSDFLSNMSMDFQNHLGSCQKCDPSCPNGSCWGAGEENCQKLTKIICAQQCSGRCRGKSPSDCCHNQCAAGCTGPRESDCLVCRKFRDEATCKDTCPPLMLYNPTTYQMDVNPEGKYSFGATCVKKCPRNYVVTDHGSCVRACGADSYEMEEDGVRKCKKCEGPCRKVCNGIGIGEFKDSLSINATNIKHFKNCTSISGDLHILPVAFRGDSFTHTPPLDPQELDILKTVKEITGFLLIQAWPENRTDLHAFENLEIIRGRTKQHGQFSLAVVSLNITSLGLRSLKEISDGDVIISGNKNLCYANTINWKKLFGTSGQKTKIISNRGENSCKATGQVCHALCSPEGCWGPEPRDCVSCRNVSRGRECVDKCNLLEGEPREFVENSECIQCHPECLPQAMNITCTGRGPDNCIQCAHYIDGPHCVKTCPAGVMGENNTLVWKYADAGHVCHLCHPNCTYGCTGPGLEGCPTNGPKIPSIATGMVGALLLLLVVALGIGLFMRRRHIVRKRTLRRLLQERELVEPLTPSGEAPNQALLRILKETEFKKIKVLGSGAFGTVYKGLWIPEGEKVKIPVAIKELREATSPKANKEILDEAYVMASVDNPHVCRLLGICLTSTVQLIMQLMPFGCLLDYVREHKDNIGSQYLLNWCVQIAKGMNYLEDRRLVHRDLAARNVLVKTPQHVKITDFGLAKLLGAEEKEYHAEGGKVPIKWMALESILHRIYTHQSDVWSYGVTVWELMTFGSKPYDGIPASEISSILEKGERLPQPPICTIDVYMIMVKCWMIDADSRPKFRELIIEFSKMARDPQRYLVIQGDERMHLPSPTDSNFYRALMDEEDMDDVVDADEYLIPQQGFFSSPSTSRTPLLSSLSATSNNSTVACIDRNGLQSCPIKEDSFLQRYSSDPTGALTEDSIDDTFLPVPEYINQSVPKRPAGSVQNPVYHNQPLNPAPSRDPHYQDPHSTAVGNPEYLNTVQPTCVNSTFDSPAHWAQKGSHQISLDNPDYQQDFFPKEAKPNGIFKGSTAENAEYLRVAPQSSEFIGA

As for `CCOP(=O)(CCCOc1ccc(Nc2ncc([N+](=O)[O-])c(Nc3ccccc3C(=O)NC)n2)cc1)N1CCOCC1` (centres undefined), the viability at 4 µM was 68% in [1] and 58.4% in experiment [7]. Besides, the values for the Activity in [2] and in experiment [3] were 38.6% and 22.11%, respectively. Besides, the results for the viability at 0.5 µM in [4] and in experiment [9] were 98% and 69.8%, respectively. For the same compound, the inhibition (usually how much of the control response was suppressed) in [5] was found to be 45%. For the same compound, the IC50 (usually the midpoint of a concentration-inhibition curve) in [6] is over 40 µM. The viability at 10 µM in experiment [8] turned out to be 7.7%.
